# Assay results: ChEMBL document CHEMBL1759857, “Synthesis and evaluation of isatin analogs as caspase-3 inhibitors: introduction of a hydrophilic group increases potency in a whole cell assay” (Bioorg Med Chem Lett, 2011)
# What was measured:
# Caspase-8 = Caspase-8 (Homo sapiens, UniProt Q14790); assay: Inhibition of caspase 8 by fluorometric assay
# Outline: (§1)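 Recombinant caspases were tested in a standard fluorometric enzyme assay. IC50 is reported as mean ± SD of at least three independent assays.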
# Caspase-3 [1] = biological target: T1, Caspase-3 (Homo sapiens, UniProt P42574); assay: Inhibition of staurosporine induced activation of caspase 3 activation in human Hela cells assessed as hydrolysis of Z-DEVD-R110 substrate by microplate fluorescence assay; type: cell-based
# T1 sequence (P42574 whole entry): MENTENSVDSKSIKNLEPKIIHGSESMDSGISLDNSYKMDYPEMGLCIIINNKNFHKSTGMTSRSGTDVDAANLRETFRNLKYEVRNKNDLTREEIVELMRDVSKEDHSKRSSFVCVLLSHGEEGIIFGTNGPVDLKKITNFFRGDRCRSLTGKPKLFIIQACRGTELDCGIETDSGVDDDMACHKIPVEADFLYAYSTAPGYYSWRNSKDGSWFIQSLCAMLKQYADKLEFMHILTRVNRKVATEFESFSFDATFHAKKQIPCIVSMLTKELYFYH
# Outline: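 HeLa cells were seeded at 1-2×10^4 per well and left to adhere overnight at 37°C in 5% CO2. […] A homogeneous caspase-3/7 kit with cell-permeable Z-DEVD-R110 was then used, reading fluorescence at ex 485/em 535 nm. EC50 was taken from dose-response curves, as mean ± SD of ≥3 independent experiments.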
# Caspase-7 = biological target: T2, Caspase-7 (Homo sapiens, UniProt P55210); assay: Inhibition of caspase 7 by fluorometric assay
# T2 sequence (P55210 whole entry): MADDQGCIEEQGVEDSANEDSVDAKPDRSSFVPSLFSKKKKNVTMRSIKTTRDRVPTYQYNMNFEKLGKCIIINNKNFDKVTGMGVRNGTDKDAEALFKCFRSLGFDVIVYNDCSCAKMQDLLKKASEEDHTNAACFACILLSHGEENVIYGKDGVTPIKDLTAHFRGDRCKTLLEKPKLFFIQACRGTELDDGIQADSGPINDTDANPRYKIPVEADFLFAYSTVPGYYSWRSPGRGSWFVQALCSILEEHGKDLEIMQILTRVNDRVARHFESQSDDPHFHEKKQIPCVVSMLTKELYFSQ
# Caspase-3 [2] = biological target: T1, Caspase-3; assay: Inhibition of human caspase 3 by fluorometric assay; outline: as §1
# Caspase-6 = biological target: T3, Caspase-6 (Homo sapiens, UniProt P55212); assay: Inhibition of caspase 6 by fluorometric assay; outline: as §1
# T3 sequence (P55212 whole entry): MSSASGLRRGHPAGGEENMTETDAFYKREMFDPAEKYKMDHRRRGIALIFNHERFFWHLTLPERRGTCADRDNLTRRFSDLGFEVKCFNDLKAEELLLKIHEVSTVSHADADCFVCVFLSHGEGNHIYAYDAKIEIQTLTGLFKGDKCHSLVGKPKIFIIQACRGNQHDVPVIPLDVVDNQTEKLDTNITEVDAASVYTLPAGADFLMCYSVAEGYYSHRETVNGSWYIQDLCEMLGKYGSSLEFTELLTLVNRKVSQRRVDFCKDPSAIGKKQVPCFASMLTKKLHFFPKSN
# Caspase-1 = biological target: T4, Caspase-1 (Homo sapiens, UniProt P29466); assay: Inhibition of caspase 1 by fluorometric assay; outline: as §1
# T4 sequence (P29466 whole entry): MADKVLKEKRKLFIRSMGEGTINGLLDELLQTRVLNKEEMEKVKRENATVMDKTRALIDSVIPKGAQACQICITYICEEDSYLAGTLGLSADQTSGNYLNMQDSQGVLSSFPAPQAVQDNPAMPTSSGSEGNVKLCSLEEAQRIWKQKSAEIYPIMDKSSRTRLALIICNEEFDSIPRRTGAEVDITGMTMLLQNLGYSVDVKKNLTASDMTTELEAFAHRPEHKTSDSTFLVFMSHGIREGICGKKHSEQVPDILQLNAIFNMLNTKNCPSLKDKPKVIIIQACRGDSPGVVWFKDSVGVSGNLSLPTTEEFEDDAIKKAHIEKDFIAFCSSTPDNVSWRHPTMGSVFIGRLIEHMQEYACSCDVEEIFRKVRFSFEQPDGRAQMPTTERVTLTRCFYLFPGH
# Chain of Caspase-8 (Q14790 217-374 limits assumed): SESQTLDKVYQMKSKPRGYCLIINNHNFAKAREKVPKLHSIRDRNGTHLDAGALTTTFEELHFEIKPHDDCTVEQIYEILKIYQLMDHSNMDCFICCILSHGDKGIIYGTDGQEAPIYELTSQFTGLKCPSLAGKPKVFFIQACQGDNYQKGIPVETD
# Chain of Caspase-8 (Q14790 385-479 limits assumed): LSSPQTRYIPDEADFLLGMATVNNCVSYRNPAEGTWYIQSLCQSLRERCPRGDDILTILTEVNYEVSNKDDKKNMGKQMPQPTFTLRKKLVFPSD
SMILES,IC50 (Caspase-8),EC50 (Caspase-3 [1]),IC50 (Caspase-7),IC50 (Caspase-3 [2]),IC50 (Caspase-6),IC50 (Caspase-1)
O=C1C(=O)N(Cc2ccc(OCCF)cc2)c2ccc(S(=O)(=O)N3CC[C@H]3COc3cccnc3)cc21,> 50000 nM,380 nM,17.6 nM,3.6 nM,8700 nM,> 10000 nM
COc1ccc(CN2C(=O)C(=O)c3cc(S(=O)(=O)N4CC[C@H]4COc4cccnc4)ccc32)cc1,> 50000 nM,450 nM,10.2 nM,3.3 nM,9200 nM,> 15000 nM
O=C1C(=O)N(Cc2ccc(OCCF)cc2)c2ccc(S(=O)(=O)N3CCC[C@H]3COc3cccnc3)cc21,> 50000 nM,390 nM,11.3 nM,3.1 nM,6900 nM,> 20000 nM
N#CC(C#N)=C1C(=O)N(Cc2ccc(OCCF)cc2)c2ccc(S(=O)(=O)N3CC[C@H]3COc3cccnc3)cc21,> 50000 nM,–,45 nM,7.1 nM,509 nM,2900 nM
COc1ccc(CN2C(=O)C(=C(C#N)C#N)c3cc(S(=O)(=O)N4CC[C@H]4COc4cccnc4)ccc32)cc1,> 50000 nM,–,50 nM,6 nM,450 nM,> 36000 nM
N#CC(C#N)=C1C(=O)N(Cc2ccc(OCCOCCF)cc2)c2ccc(S(=O)(=O)N3CCC[C@H]3COc3ccccc3)cc21,> 50000 nM,–,70 nM,23.3 nM,1160 nM,> 10000 nM
N#CC(C#N)=C1C(=O)N(Cc2ccc(OCCF)cc2)c2ccc(S(=O)(=O)N3CCC[C@H]3COc3cccnc3)cc21,> 50000 nM,–,26.5 nM,7.5 nM,770 nM,3500 nM
O=C1C(=O)N(Cc2cn(CCF)nn2)c2ccc(S(=O)(=O)N3CC[C@H]3COc3cccnc3)cc21,> 50000 nM,420 nM,6.1 nM,5.6 nM,7750 nM,> 20000 nM
O=C1C(=O)N(Cc2cn(CCF)nn2)c2ccc(S(=O)(=O)N3CCC[C@H]3COc3cccnc3)cc21,> 50000 nM,350 nM,–,4.5 nM,13400 nM,> 20000 nM
O=C1C(=O)N(Cc2ccc(OCCF)cc2)c2ccc(S(=O)(=O)N3CC[C@H]3COc3ccc(F)cc3F)cc21,> 50000 nM,1390 nM,15.4 nM,12 nM,3480 nM,> 50000 nM
O=C1C(=O)N(Cc2ccc(OCCF)cc2)c2ccc(S(=O)(=O)N3CCC[C@H]3COc3ccc(F)cc3F)cc21,> 50000 nM,2500 nM,12.3 nM,15.2 nM,9120 nM,> 50000 nM
O=C1C(=O)N(Cc2cn(CCF)nn2)c2ccc(S(=O)(=O)N3CC[C@H]3COc3ccc(F)cc3F)cc21,> 50000 nM,1060 nM,15.3 nM,13.4 nM,4700 nM,> 20000 nM
CN1C(=O)C(=O)c2cc(S(=O)(=O)N3CCC[C@H]3COc3cccnc3)ccc21,–,1800 nM,–,–,–,–
O=C1C(=O)N(Cc2cn(CCF)nn2)c2ccc(S(=O)(=O)N3CCC[C@H]3COc3ccc(F)cc3F)cc21,> 50000 nM,680 nM,11.6 nM,10.8 nM,4430 nM,> 20000 nM

# Results, then the compound that gave them:
IC50 (Caspase-8),EC50 (Caspase-3 [1]),IC50 (Caspase-7),IC50 (Caspase-3 [2]),IC50 (Caspase-6),IC50 (Caspase-1),SMILES
> 25000 nM,2000 nM,26.1 nM,8.6 nM,4930 nM,> 20000 nM,O=C1C(=O)N(Cc2ccc(OCCF)cc2)c2ccc(S(=O)(=O)N3CC[C@H]3COc3ccccc3)cc21
> 50000 nM,2150 nM,28.9 nM,27.9 nM,> 10000 nM,> 50000 nM,O=C1C(=O)N(Cc2ccc(OCCOCCF)cc2)c2ccc(S(=O)(=O)N3CC[C@H]3COc3ccccc3)cc21
> 50000 nM,–,19.2 nM,26.9 nM,2990 nM,> 25000 nM,O=C1C(=O)N(Cc2ccc(OCCOCCOCCF)cc2)c2ccc(S(=O)(=O)N3CC[C@H]3COc3ccccc3)cc21
> 50000 nM,1690 nM,11.9 nM,10.9 nM,> 10000 nM,> 25000 nM,O=C1C(=O)N(Cc2ccc(OCCOCCF)cc2)c2ccc(S(=O)(=O)N3CCC[C@H]3COc3ccccc3)cc21
> 50000 nM,1300 nM,17.6 nM,13.7 nM,7670 nM,> 50000 nM,O=C1C(=O)N(Cc2ccc(OCCOCCOCCF)cc2)c2ccc(S(=O)(=O)N3CCC[C@H]3COc3ccccc3)cc21
> 25000 nM,–,292 nM,22.4 nM,747 nM,4780 nM,N#CC(C#N)=C1C(=O)N(Cc2ccc(OCCF)cc2)c2ccc(S(=O)(=O)N3CC[C@H]3COc3ccccc3)cc21
> 50000 nM,–,68.3 nM,24.4 nM,1010 nM,5730 nM,N#CC(C#N)=C1C(=O)N(Cc2ccc(OCCOCCF)cc2)c2ccc(S(=O)(=O)N3CC[C@H]3COc3ccccc3)cc21
> 50000 nM,–,96.3 nM,18.3 nM,927 nM,> 10000 nM,N#CC(C#N)=C1C(=O)N(Cc2ccc(OCCF)cc2)c2ccc(S(=O)(=O)N3CCC[C@H]3COc3ccccc3)cc21
> 50000 nM,800 nM,18 nM,11 nM,6950 nM,> 20000 nM,O=C1C(=O)N(Cc2cn(CCF)nn2)c2ccc(S(=O)(=O)N3CC[C@H]3COc3ccccc3)cc21
–,1830 nM,–,–,–,–,O=C1Nc2ccc(S(=O)(=O)N3CCC[C@H]3COc3cccnc3)cc2C1=O
–,650 nM,–,–,–,–,O=C1C(=O)N(Cc2ccccc2)c2ccc(S(=O)(=O)N3CCC[C@H]3COc3cccnc3)cc21
–,9570 nM,–,–,–,–,O=C1Nc2ccc(S(=O)(=O)N3CC[C@H]3COc3ccccc3)cc2C1=O
–,2800 nM,–,–,–,–,O=C1C(=O)N(Cc2ccccc2)c2ccc(S(=O)(=O)N3CC[C@H]3COc3ccccc3)cc21
–,3070 nM,–,–,–,–,COc1ccc(CN2C(=O)C(=O)c3cc(S(=O)(=O)N4CC[C@H]4COc4ccccc4)ccc32)cc1
–,4500 nM,–,–,–,–,O=C1C(=O)N(Cc2ccc(OCCF)cc2)c2ccc(S(=O)(=O)N3CCC[C@H]3COc3ccccc3)cc21
–,7670 nM,–,–,–,–,CN1C(=O)C(=O)c2cc(S(=O)(=O)N3CCC[C@H]3COc3ccccc3)ccc21
–,3250 nM,–,–,–,–,CN1C(=O)C(=O)c2cc(S(=O)(=O)N3CC[C@H]3COc3ccccc3)ccc21
–,450 nM,–,–,–,–,COc1ccc(CN2C(=O)C(=O)c3cc(S(=O)(=O)N4CCC[C@H]4COc4cccnc4)ccc32)cc1
–,3670 nM,–,–,–,–,O=C1C(=O)N(Cc2ccccc2)c2ccc(S(=O)(=O)N3CCC[C@H]3COc3ccccc3)cc21
> 50000 nM,930 nM,12.4 nM,12.2 nM,9970 nM,> 20000 nM,O=C1C(=O)N(Cc2cn(CCF)nn2)c2ccc(S(=O)(=O)N3CCC[C@H]3COc3ccccc3)cc21
–,11500 nM,–,–,–,–,O=C1Nc2ccc(S(=O)(=O)N3CCC[C@H]3COc3ccccc3)cc2C1=O
